Data: ChEMBL document CHEMBL1671843, “Synthesis and SAR of Thiazolylmethylphenyl Glucoside as Novel C-Aryl Glucoside SGLT2 Inhibitors” (ACS Med Chem Lett, 2011)
pIC50: −log10 of the molar value.

Assays:
[1] = target: T1, Sodium/glucose cotransporter 2 (Homo sapiens, UniProt P31639); test: Inhibition of human SGLT2 expressed in CHO cells assessed as [14C]-alpha-methyl-D-glucopyranoside uptake after 2 hrs by liquid scintillation counting; type: cell-based
T1 sequence (P31639 whole entry): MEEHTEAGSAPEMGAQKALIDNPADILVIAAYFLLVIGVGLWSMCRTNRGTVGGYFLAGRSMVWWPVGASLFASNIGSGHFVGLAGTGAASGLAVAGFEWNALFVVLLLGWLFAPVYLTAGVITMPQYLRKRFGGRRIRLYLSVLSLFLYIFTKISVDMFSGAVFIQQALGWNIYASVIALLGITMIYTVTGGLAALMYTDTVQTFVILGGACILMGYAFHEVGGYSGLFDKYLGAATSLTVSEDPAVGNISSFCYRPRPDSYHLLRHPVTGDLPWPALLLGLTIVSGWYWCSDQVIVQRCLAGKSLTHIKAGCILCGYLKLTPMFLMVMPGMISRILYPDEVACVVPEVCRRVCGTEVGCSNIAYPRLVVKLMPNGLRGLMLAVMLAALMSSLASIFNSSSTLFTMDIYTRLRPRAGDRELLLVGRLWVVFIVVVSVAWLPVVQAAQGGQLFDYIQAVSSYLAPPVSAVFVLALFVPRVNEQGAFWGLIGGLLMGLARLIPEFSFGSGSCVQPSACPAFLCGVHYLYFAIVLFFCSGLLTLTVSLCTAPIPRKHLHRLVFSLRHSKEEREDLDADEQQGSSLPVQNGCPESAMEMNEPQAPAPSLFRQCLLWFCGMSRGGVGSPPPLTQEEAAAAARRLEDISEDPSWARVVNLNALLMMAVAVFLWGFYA
Method in brief: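 Sodium-dependent glucose transport assay against hSGLT2. IC50 was fitted by nonlinear regression. Values are from single determinations.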

[2] = tested on: Rattus norvegicus; test: Antidiabetic activity in Sprague-Dawley rat assessed as increase of urine volume at 1 mg/kg, po relative to control; type: functional
Method in brief: (§1)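 Normal Sprague-Dawley rats given a single oral dose (1 or 10 mg/kg) against vehicle controls. Urinary glucose excretion and urine volume were measured and expressed as fold over vehicle. Data are means ± SEM, compared to vehicle by one-way ANOVA with Dunnett's post hoc test.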

[3] = tested on: Rattus norvegicus; test: Antidiabetic activity in Sprague-Dawley rat assessed as increase of glucose disposal at 1 mg/kg, po relative to control; type: functional; method in brief: as §1
[4] = tested on: Rattus norvegicus; test: Antidiabetic activity in Sprague-Dawley rat assessed as increase of glucose disposal at 10 mg/kg, po relative to control; type: functional; method in brief: as §1
[5] = Oral bioavailability in Sprague-Dawley rat at 5 mg/kg; type: ADME, organism-based; details: in vivo
Method in brief: (§2)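 Male Sprague-Dawley rats dosed orally at 5 mg/kg. Measured Cmax with time to Cmax, elimination half-life and oral bioavailability (F).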

[6] = Cmax in Sprague-Dawley rat at 5 mg/kg, po after 0.38 hrs; type: ADME, organism-based; design: dose 5 mg/kg, route oral; details: in vivo; method in brief: as §2
[7] = tested on: Rattus norvegicus; test: Antidiabetic activity in Sprague-Dawley rat assessed as increase of urine volume at 10 mg/kg, po relative to control; type: functional; method in brief: as §1
[8] = Elimination half life in Sprague-Dawley rat at 5 mg/kg, po; type: ADME, organism-based; design: dose 5 mg/kg, route oral; details: in vivo; method in brief: as §2
[9] = tested on: Rattus norvegicus; test: Antidiabetic activity in Sprague-Dawley rat assessed as increase of urinary glucose excretion at 10 mg/kg, po relative to control; type: functional, Urine
Method in brief: (§3)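 Normal Sprague-Dawley rats received a single oral dose of 1 or 10 mg/kg. Urinary glucose excretion was measured and expressed as fold elevation in glucose disposal over vehicle-treated controls. Values are means ± SEM, compared with vehicle by one-way ANOVA with Dunnett's post hoc test. Urine volume was also recorded.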

[10] = tested on: Rattus norvegicus; test: Antidiabetic activity in Sprague-Dawley rat assessed as increase of urinary glucose excretion at 1 mg/kg, po relative to control; type: functional, Urine; method in brief: as §3

| Structure (SMILES) | pIC50 [1] | further results |
| --- | --- | --- |
| OC[C@H]1O[C@@H](c2ccc(Br)c(Cc3ncc(-c4ccsc4)s3)c2)[C@H](O)[C@@H](O)[C@@H]1O | 8.20 | – |
| OC[C@H]1O[C@@H](c2ccc(Cl)c(Cc3ncc(-c4ccsc4)s3)c2)[C@H](O)[C@@H](O)[C@@H]1O | 9.11 | fold change (FC) [2]: 2.5; fold change (FC) [3]: 160; fold change (FC) [4]: 730; bioavailability [5]: 15%; Cmax [6]: 1540 ng/mL; fold change (FC) [7]: 4.2; half-life [8]: 2.51 h |
| CCOc1ccc(Cc2cc([C@@H]3O[C@H](CO)[C@@H](O)[C@H](O)[C@H]3O)ccc2Cl)cc1 [DAPAGLIFLOZIN] | – | fold change (FC) [2]: 5.7; bioavailability [5]: 88% |
| CCCCCCCc1cnc(Cc2cc([C@@H]3O[C@H](CO)[C@@H](O)[C@H](O)[C@H]3O)ccc2Cl)s1 | 7.91 | – |
| OC[C@H]1O[C@@H](c2ccc(Cl)c(Cc3ncc(-c4ccco4)s3)c2)[C@H](O)[C@@H](O)[C@@H]1O | 9.14 | fold change (FC) [9]: 700; bioavailability [5]: 20.6%; fold change (FC) [10]: 230; fold change (FC) [7]: 3.7 |
| OC[C@H]1O[C@@H](c2ccc(Cl)c(Cc3ncc(-c4nccs4)s3)c2)[C@H](O)[C@@H](O)[C@@H]1O | 8.50 | – |
| OC[C@H]1O[C@@H](c2ccc(Cl)c(Cc3cnc(-c4ccsc4)s3)c2)[C@H](O)[C@@H](O)[C@@H]1O | 8.95 | – |
| OC[C@H]1O[C@@H](c2ccc(Cl)c(Cc3ncc(-c4cccs4)s3)c2)[C@H](O)[C@@H](O)[C@@H]1O | 8.94 | – |
| OC[C@H]1O[C@@H](c2ccc(F)c(Cc3ncc(-c4ccsc4)s3)c2)[C@H](O)[C@@H](O)[C@@H]1O | 8.13 | – |
| OC[C@H]1O[C@@H](c2ccc(Cl)c(Cc3ncc(-c4ccc(-c5ccccc5)cc4)s3)c2)[C@H](O)[C@@H](O)[C@@H]1O | 8.03 | – |
| N#Cc1ccc([C@@H]2O[C@H](CO)[C@@H](O)[C@H](O)[C@H]2O)cc1Cc1ncc(-c2ccsc2)s1 | 6.85 | – |
| OC[C@H]1O[C@@H](c2ccc(C(F)(F)F)c(Cc3ncc(-c4ccsc4)s3)c2)[C@H](O)[C@@H](O)[C@@H]1O | 7.84 | – |
| CCCCOc1cnc(Cc2cc([C@@H]3O[C@H](CO)[C@@H](O)[C@H](O)[C@H]3O)ccc2Cl)s1 | 7.71 | – |
| OC[C@H]1O[C@@H](c2ccc(Cl)c(Cc3ncc(-c4ccccc4)s3)c2)[C@H](O)[C@@H](O)[C@@H]1O | 7.88 | – |
| O=C(O)c1cnc(Cc2cc([C@@H]3O[C@H](CO)[C@@H](O)[C@H](O)[C@H]3O)ccc2Cl)s1 | < 5.00 | – |
| OC[C@H]1O[C@@H](c2ccc(Cl)c(Cc3ncc(-c4ccoc4)s3)c2)[C@H](O)[C@@H](O)[C@@H]1O | 8.80 | – |
